# Active and inactive are the calls of the source. The calls are words filed in the database; no cut-off is given here.
# Key:
# [1] = biological target: T1, Amine oxidase [flavin-containing] A (Homo sapiens, UniProt P21397); test: Inhibition of recombinant MAO-A (unknown origin) at 20 uM preincubated for 30 mins followed substrate addition by Amplex Red reagent based fluorescence analysis relative to control
# T1 sequence (P21397 whole entry): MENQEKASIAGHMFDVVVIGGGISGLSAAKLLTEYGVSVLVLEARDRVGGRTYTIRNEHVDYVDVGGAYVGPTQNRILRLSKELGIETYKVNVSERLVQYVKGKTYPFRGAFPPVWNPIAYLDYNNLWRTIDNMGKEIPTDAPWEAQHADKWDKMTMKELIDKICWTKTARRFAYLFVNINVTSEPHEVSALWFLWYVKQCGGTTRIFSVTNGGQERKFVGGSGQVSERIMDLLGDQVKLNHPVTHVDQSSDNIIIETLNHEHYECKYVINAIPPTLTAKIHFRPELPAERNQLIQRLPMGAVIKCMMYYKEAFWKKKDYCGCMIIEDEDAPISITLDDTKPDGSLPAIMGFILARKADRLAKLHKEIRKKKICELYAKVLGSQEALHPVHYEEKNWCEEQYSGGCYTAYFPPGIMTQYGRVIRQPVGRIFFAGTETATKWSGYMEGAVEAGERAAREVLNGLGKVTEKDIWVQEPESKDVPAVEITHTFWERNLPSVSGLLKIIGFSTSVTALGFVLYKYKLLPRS
# Procedure, shortened: (§1)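 Recombinant MAO enzyme preincubated with compound 30 min at 37 °C; substrate, HRP and Amplex Red working solution then added; H2O2 formation read at 37 °C by fluorescence, ex 545/em 590 nm. Screening at 20 μM as % inhibition versus control; IC50 only for compounds above 50% inhibition at 20 μM; triplicate (n = 3).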
# [2] = biological target: T2, Amine oxidase [flavin-containing] B (Homo sapiens, UniProt P27338); test: Inhibition of recombinant MAO-B (unknown origin) at 20 uM preincubated for 30 mins followed substrate addition by Amplex Red reagent based fluorescence analysis relative to control; procedure, shortened: as §1
# T2 sequence (P27338 whole entry): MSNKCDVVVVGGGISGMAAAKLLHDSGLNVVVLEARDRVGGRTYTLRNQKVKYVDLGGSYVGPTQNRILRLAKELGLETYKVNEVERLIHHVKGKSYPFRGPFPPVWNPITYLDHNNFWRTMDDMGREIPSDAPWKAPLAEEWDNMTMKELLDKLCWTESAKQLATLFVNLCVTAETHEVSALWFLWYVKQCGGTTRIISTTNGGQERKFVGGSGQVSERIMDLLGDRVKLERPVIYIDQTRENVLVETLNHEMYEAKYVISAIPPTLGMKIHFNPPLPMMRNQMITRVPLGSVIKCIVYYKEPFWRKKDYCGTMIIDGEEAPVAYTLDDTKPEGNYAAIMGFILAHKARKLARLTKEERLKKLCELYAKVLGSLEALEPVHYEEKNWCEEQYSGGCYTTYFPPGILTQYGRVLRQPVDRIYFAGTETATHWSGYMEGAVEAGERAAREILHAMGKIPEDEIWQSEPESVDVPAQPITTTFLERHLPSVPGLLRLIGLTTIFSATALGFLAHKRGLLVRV
# [3] = biological target: Amyloid-beta precursor protein (Homo sapiens) (UniProt P05067); test: Inhibition of self-induced amyloid beta (1 to 42 residues) (unknown origin) aggregation at 20 uM incubated at 48 hrs by fluorimetry-based thioflavin T assay
# Procedure, shortened: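 Aβ1-42 pretreated with HFIP (1 mg mL−1) and dried, then incubated with compound (20 μM) at 37 °C for 24 h; an aliquot transferred and incubated further to 48 h. Glycine–NaOH buffer pH 8.0 with 5 μM ThT added; fluorescence read at 440–485 nm. % inhibition calculated against the Aβ-only control taken as 0%.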
# [4] = biological target: T2, Amine oxidase [flavin-containing] B; test: Inhibition of recombinant MAO-B (unknown origin) preincubated for 30 mins followed substrate addition by Amplex Red reagent based fluorescence analysis
# Acetylcholinesterase [5] = biological target: T3, Acetylcholinesterase (Homo sapiens, UniProt P22303); test: Reversible inhibition of AChE (unknown origin) assessed as residual activity at 10 times IC50 incubated for 30 mins by dilution method relative to control
# Procedure, shortened: (§2)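 Samples then diluted 100-fold with substrate, giving final inhibitor levels of 0.1× and 1× IC50. Recovered activity measured relative to control; triplicate.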
# Acetylcholinesterase [6] = biological target: T3, Acetylcholinesterase; test: Reversible inhibition of AChE (unknown origin) assessed as residual activity at 1 times IC50 incubated for 30 mins by dilution method relative to control; procedure, shortened: as §2
# Acetylcholinesterase [7] = biological target: T3, Acetylcholinesterase; test: Reversible inhibition of AChE (unknown origin) assessed as residual activity at 0.1 times IC50 incubated for 30 mins by dilution method relative to control; procedure, shortened: as §2
# [8] = biological target: T2, Amine oxidase [flavin-containing] B; test: Reversible inhibition of MAO-B (unknown origin) assessed as residual activity at 1 times IC50 incubated for 30 mins by dilution method relative to control; conditions: 0.5 h
# Acetylcholinesterase [9] = biological target: T3, Acetylcholinesterase; test: Mixed type inhibition of AChE (unknown origin) by Lineweaver-Burk plot analysis
# Procedure, shortened: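 Ellman-based AChE kinetics run at several substrate concentrations and several final inhibitor concentrations. Mode of inhibition assigned from double-reciprocal Lineweaver–Burk plots.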
# SH-SY5Y [10] = test: Cytotoxicity against human SH-SY5Y cells assessed as cell viability at 1 uM by MTT assay relative to control; format: functional; conditions: read-out: Activity
# Procedure, shortened: (§3)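 SH-SY5Y cells (DMEM/F-12 with 10% FBS, 1% horse serum, 1% penicillin) preincubated 24 h with compound at 1, 5 or 25 μM; MTT converted to formazan, solubilised in DMSO, absorbance read at 595 nm; viability expressed as percentage of untreated control.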
# SH-SY5Y [11] = test: Cytotoxicity against human SH-SY5Y cells assessed as cell viability at 5 uM by MTT assay relative to control; format: functional; conditions: read-out: Activity; procedure, shortened: as §3
# SH-SY5Y [12] = test: Cytotoxicity against human SH-SY5Y cells assessed as cell viability at 25 uM by MTT assay relative to control; format: functional; conditions: read-out: Activity; procedure, shortened: as §3
# SH-SY5Y [13] = test: Cytotoxicity against human SH-SY5Y cells assessed as reduction in cell viability at 1 to 25 uM by MTT assay; format: functional, cell-based; conditions: dose 1-25 µM; procedure, shortened: as §3
# SH-SY5Y [14] = test: Inhibition of ROS production in human SH-SY5Y cells assessed as intracellular ROS level at 5 uM incubated for 24 hrs by DCF-DA staining based fluorescence analysis relative to control; format: functional
# Procedure, shortened: (§4)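 Cultured SH-SY5Y cells exposed to compound (1, 5, 25 μM) for 24 h; intracellular ROS detected with DCF-DA, which is converted to fluorescent 2,7-DCF, read at ex 478/em 518 nm. Inhibition is expressed relative to control. Mean ± SD of triplicate or more independent experiments.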
# SH-SY5Y [15] = test: Inhibition of ROS production in human SH-SY5Y cells assessed as intracellular ROS level at 25 uM incubated for 24 hrs by DCF-DA staining based fluorescence analysis relative to control; format: functional; procedure, shortened: as §4
# SH-SY5Y [16] = test: Neuroprotective activity against 6-OHDA-induced cytotoxicity in human SH-SY5Y cells assessed as cell viability at 1 uM incubated for 24 hrs followed by exposure to 6-OHDA by MTT assay relative to control; format: functional; conditions: read-out: Activity
# Procedure, shortened: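 SH-SY5Y cells treated with compound (1, 5, 25 μM) and challenged with 6-OHDA; cultured 24 h at 37 °C under humidified 5% CO2. Viability measured by MTT as formazan absorbance at 594 nm and expressed relative to control.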
# T3 sequence (P22303 whole entry): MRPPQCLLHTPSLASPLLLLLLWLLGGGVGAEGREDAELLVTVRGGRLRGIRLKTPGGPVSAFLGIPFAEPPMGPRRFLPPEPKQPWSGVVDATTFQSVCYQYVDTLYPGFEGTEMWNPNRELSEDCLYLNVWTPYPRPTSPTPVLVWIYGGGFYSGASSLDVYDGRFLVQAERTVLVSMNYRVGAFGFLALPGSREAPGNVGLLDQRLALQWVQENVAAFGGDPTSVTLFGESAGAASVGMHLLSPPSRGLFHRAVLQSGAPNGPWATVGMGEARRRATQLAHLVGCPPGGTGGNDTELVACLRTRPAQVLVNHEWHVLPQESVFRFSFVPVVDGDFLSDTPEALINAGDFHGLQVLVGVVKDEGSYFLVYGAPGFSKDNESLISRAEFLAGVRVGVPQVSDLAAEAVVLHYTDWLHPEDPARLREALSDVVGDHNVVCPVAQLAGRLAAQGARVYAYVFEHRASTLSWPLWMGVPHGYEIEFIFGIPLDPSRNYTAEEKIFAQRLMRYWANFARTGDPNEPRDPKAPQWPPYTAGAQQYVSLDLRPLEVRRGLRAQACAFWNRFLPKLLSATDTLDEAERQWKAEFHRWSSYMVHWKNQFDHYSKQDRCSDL
# Chain of Amyloid-beta precursor protein (Homo sapiens) (P05067 whole entry, the tested form may be a part): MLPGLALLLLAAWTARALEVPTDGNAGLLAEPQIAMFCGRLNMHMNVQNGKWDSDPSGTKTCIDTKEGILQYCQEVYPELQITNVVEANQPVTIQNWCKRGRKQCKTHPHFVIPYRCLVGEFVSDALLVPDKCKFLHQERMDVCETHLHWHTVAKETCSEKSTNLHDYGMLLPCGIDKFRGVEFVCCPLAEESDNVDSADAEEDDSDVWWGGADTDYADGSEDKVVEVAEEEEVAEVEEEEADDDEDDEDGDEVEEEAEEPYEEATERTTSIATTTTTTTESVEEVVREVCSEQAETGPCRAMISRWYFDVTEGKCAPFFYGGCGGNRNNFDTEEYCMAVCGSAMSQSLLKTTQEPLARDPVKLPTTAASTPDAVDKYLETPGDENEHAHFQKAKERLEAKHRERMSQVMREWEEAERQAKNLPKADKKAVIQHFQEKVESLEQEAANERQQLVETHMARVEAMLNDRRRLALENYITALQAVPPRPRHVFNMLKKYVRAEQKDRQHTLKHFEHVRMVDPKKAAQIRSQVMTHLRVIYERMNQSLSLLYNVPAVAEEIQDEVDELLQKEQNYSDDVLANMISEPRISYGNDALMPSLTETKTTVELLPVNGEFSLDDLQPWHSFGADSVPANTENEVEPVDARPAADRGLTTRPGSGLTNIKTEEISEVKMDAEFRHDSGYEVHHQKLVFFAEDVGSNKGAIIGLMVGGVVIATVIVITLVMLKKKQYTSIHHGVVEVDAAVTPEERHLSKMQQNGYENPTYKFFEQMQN
smiles,measurement,setting,value
C#CCCCOc1ccc(-c2cc(=O)c3ccccc3o2)cc1CN1CCCCC1,inhibition at 20 µM,[1],0.23%
same,inhibition at 20 µM,[2],61.2%
same,inhibition,[3],32.2%
same,IC50,[4],12.3 µM
same,Activity,Acetylcholinesterase [5],28.9%
same,Activity,Acetylcholinesterase [6],44.9%
same,Activity,Acetylcholinesterase [7],60.6%
same,Activity,[8],50.3%
same,inhibition,Acetylcholinesterase [9],Active
same,viability at 1 µM,SH-SY5Y [10],99.6%
same,viability at 5 µM,SH-SY5Y [11],97.4%
same,viability at 25 µM,SH-SY5Y [12],88.3%
same,Activity,SH-SY5Y [13],Not toxic
same,inhibition at 5 µM,SH-SY5Y [14],44.9%
same,inhibition at 25 µM,SH-SY5Y [15],34.8%
same,viability at 1 µM,SH-SY5Y [16],55.1%

# — ChEMBL document CHEMBL6134795, “Mannich reaction mediated derivatization of chromones and their biological evaluations as putative multipotent ligands for the treatment of Alzheimer's disease” (RSC Med Chem, 2024)
